# Assay results: ChEMBL document CHEMBL1140712 (J Med Chem, 2008)
# Experiments:
# [1] = tested on: Rattus norvegicus; assay: Reduction of food intake in Sprague-Dawley rat at 50 umol/kg, po after 2 hrs relative to control; assay type: functional
# How it was run: (§1)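 Male Sprague-Dawley rats, caged singly, kept 2 weeks on a reverse light cycle, freely fed, eight per group. Oral gavage of vehicle or compound 1 h before the dark cycle. Food intake measured 2 h postdose and compared with vehicle control.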
# [2] = tested on: Rattus norvegicus; assay: Reduction of food intake in Sprague-Dawley rat at 12.5 umol/kg, po after 2 hrs relative to control; assay type: functional; how it was run: as §1
# [3] = tested on: Rattus norvegicus; assay: Reduction of food intake in Sprague-Dawley rat at 25 umol/kg, po after 2 hrs relative to control; assay type: functional; how it was run: as §1
# [4] = tested on: Rattus norvegicus; assay: Reduction of food intake in Sprague-Dawley rat at 100 umol/kg, po after 2 hrs relative to control; assay type: functional; how it was run: as §1
# [5] = molecular target: 5-hydroxytryptamine receptor 2A (Homo sapiens, UniProt P28223); assay: Agonist activity at human 5HT2A receptor expressed in HEK293 cells assessed as intracellular IP3 accumulation; assay type: functional, cell-based
# Sequence of 5-hydroxytryptamine receptor 2A (P28223 whole entry): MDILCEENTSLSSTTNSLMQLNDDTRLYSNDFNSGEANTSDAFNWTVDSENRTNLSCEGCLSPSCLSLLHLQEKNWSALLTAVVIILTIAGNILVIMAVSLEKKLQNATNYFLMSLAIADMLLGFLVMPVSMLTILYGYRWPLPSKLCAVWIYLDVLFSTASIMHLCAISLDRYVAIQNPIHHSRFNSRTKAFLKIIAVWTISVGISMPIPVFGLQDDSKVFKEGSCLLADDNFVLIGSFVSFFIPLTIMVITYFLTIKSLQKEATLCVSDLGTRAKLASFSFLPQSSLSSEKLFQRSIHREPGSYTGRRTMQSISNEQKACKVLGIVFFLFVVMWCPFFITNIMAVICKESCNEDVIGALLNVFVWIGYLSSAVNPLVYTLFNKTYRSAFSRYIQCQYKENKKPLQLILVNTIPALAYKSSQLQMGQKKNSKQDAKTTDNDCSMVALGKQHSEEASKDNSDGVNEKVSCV
# How it was run: (§2)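 Functional agonist assay read out as [3H]phosphoinositol turnover; potency expressed as pEC50.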
# [6] = molecular target: T1, 5-hydroxytryptamine receptor 2C (Homo sapiens, UniProt P28335); assay: Agonist activity at human 5HT2C receptor expressed in HEK293 cells assessed as intracellular IP3 accumulation; assay type: functional, cell-based; how it was run: as §2
# T1 sequence (P28335 whole entry): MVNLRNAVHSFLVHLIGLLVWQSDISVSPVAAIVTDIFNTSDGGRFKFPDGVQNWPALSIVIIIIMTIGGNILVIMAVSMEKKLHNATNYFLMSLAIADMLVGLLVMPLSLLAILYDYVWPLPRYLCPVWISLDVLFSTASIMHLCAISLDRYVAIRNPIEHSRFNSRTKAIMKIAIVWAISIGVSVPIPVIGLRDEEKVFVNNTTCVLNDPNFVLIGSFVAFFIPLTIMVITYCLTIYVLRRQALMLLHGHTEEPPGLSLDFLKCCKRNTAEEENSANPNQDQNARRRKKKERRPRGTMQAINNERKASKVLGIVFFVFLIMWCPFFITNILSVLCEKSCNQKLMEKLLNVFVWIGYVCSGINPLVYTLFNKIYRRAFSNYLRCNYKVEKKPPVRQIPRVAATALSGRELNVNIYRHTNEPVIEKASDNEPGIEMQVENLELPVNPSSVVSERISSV
# [7] = molecular target: 5-hydroxytryptamine receptor 2B (Homo sapiens, UniProt P41595); assay: Agonist activity at human 5HT2B receptor expressed in HEK293 cells assessed as intracellular IP3 accumulation; assay type: functional, cell-based; how it was run: as §2
# Sequence of 5-hydroxytryptamine receptor 2B (P41595 whole entry): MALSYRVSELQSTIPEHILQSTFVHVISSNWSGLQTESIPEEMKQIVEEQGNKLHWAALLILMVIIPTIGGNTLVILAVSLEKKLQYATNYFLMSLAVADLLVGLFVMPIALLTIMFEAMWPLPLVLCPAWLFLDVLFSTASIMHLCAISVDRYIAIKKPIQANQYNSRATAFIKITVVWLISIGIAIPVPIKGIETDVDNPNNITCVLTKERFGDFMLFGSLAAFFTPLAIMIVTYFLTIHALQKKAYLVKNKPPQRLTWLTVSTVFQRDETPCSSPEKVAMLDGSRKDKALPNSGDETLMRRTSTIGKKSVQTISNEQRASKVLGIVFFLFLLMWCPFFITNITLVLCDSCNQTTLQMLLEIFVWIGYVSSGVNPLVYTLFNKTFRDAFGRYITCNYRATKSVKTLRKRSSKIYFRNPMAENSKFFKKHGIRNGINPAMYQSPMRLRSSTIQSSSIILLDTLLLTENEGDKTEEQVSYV
# [8] = molecular target: Serotonin 2 receptors; 5-HT2a & 5-HT2c (Homo sapiens) (UniProt P28223+P28335); assay: Selectivity ratio of pEC50 for human 5HT2A to pEC50 for human 5HT2C
# Sequence of Serotonin 2 receptors; 5-HT2a & 5-HT2c (Homo sapiens) (P28223 whole entry, looked up, one chain of several): as the sequence (P28223 whole entry) above
# [9] = species on record: Homo sapiens; assay: Selectivity ratio of pEC50 for human 5HT2B to pEC50 for human 5HT2C
# [10] = tested on: Rattus norvegicus; assay: Reduction of body weight in Sprague-Dawley rat at 9 mg/kg, po, bid after 28 days relative to control; assay type: functional; parameters: scale not given: the % may be the effect or the level left
# How it was run: (§3)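 Adult male Sprague-Dawley rats (250–400 g), caged separately with free access to food and water. Oral gavage of vehicle or drug for 28 days, with arms of 9, 18 and 36 mg/kg twice daily and 18 mg/kg once daily. Daily food intake and body weight recorded and compared with vehicle control.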
# [11] = Volume of distribution at steady state in Sprague-Dawley rat at 5 mg/kg, iv; assay type: ADME, organism-based; parameters: dose 5 mg/kg, route intravenous; conditions: in vivo, read-out: Vdss
# [12] = species on record: Rattus norvegicus; assay: Reduction of food intake in Sprague-Dawley rat after 6 hrs relative to control; assay type: functional
# How it was run: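 Male Sprague-Dawley rats, individually caged after 2 weeks on a reverse light cycle, freely fed, eight per group. Dosed by oral gavage 1 h before the dark cycle. Food intake measured 6 h postdose versus vehicle-treated rats.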
# [13] = tested on: Rattus norvegicus; assay: Reduction of body weight in Sprague-Dawley rat at 18 mg/kg, po, bid after 28 days relative to control; assay type: functional; parameters: scale not given: the % may be the effect or the level left; how it was run: as §3
# [14] = Half life in Sprague-Dawley rat at 5 mg/kg, iv; assay type: ADME, organism-based; parameters: dose 5 mg/kg, route intravenous; conditions: in vivo
# [15] = AUC (0-infinity) in Sprague-Dawley rat at 5 mg/kg, iv; assay type: ADME, organism-based; parameters: time infinity, dose 5 mg/kg, route intravenous; conditions: plasma
# [16] = tested on: Rattus norvegicus; assay: Reduction of body weight in Sprague-Dawley rat at 36 mg/kg, po, bid after 28 days relative to control; assay type: functional; parameters: scale not given: the % may be the effect or the level left; how it was run: as §3
# [17] = Oral bioavailability in Sprague-Dawley rat at 10 mg/kg; assay type: ADME, organism-based; conditions: in vivo
# [18] = Cmax in Sprague-Dawley rat at 10 mg/kg, po; assay type: ADME, organism-based; parameters: dose 10 mg/kg, route oral; conditions: in vivo
# [19] = Half life in Sprague-Dawley rat at 10 mg/kg, po; assay type: ADME, organism-based; parameters: dose 10 mg/kg, route oral; conditions: in vivo
# [20] = Clearance in Sprague-Dawley rat at 5 mg/kg, iv; assay type: ADME, organism-based; parameters: dose 5 mg/kg, route intravenous; conditions: in vivo
# [21] = Tmax in Sprague-Dawley rat at 10 mg/kg, po; assay type: ADME, organism-based; parameters: dose 10 mg/kg, route oral; conditions: in vivo
# [22] = AUC (0-infinity) in Sprague-Dawley rat at 10 mg/kg, po; assay type: ADME, organism-based; parameters: time infinity, dose 10 mg/kg, route oral; conditions: plasma
# [23] = tested on: Rattus norvegicus; assay: Reduction of body weight in Sprague-Dawley rat at 18 mg/kg, po, qd after 28 days relative to control; assay type: functional; parameters: scale not given: the % may be the effect or the level left; how it was run: as §3
SMILES,inhibition in vivo at 50 µmol/kg [1] [%],inhibition in vivo at 25 µmol/kg [3] [%],inhibition in vivo at 100 µmol/kg [4] [%],EC50 [5] [nM],EC50 [6] [nM],EC50 [7] [nM],Selectivity ratio [8],Selectivity ratio [9],also measured
C[C@@H]1CNCCc2ccc(Cl)cc21,41,26,73,–,–,–,–,–,inhibition in vivo at 12.5 µmol/kg [2]: 7%
C[C@H]1CNCCc2ccc(Cl)c(Cl)c21,–,–,–,2510,316,> 10000,–,–,–
CC1CNCCc2c(Cl)cc(Cl)cc21 (centres undefined),–,–,–,126,–,794,0.8,1.6,–
Clc1ccc2c(c1)CCNCC2,68,63,85,100,12.6,–,0.9,1.9,–
C[C@@H]1CNCCc2ccc(Cl)c(Cl)c21,41,19,69,126,3.16,1260,1.6,2.6,–
c1ccc2c(c1)CCNCC2,–,–,–,> 10000,3160,> 10000,–,–,–
C[C@H]1CNCCc2cc(Cl)c(Cl)cc21,40,16,66,10,3.98,39.8,0.4,1,–
C[C@@H]1CNCCc2cc(Cl)c(Cl)cc21,58,54,74,100,7.94,251,1.1,1.5,–
C[C@@H]1CNCCc2ccc(Cl)c(F)c21,–,–,–,1000,3.98,> 10000,2.4,> 3.4,–
CC[C@H]1CNCCc2ccc(Cl)cc21,–,–,–,251,39.8,251,0.8,0.8,–
CC[C@@H]1CNCCc2ccc(Cl)cc21,–,–,–,316,20,631,1.2,1.5,–
C[C@H]1CNCCc2ccc(C(F)(F)F)cc21,41,22,–,126,7.94,501,1.2,1.8,inhibition in vivo at 12.5 µmol/kg [2]: 14%
C[C@@H]1CNCCc2ccc(C(F)(F)F)cc21,45,18,–,100,10,794,1,1.9,inhibition in vivo at 12.5 µmol/kg [2]: 16%
CC1(C)CNCCc2ccc(Cl)cc21,–,–,–,1580,200,> 10000,–,–,–
C[C@H](N)Cn1ccc2cc(F)c(Cl)cc21,–,–,–,50.1,3.98,1.58,1.1,-0.4,–
CC1CNCCc2ccc(C(F)(F)F)cc21 (racemic),–,–,–,–,6.31,794,1.2,2.1,–
CC1CNCCc2ccc(Cl)c(Cl)c21 (racemic),–,–,–,200,7.94,1580,1.4,2.3,–
CC1CNCCc2ccc(F)cc21 (racemic),–,–,–,–,398,> 10000,–,–,–
CC1CNCCc2cc(Cl)c(Cl)cc21 (racemic),44,33,60,20,–,50.1,0.7,1.1,–

SMILES,inhibition in vivo at 50 µmol/kg [1] [%],inhibition in vivo at 25 µmol/kg [3] [%],inhibition in vivo at 100 µmol/kg [4] [%],EC50 [5] [nM],EC50 [6] [nM],EC50 [7] [nM],Selectivity ratio [8],Selectivity ratio [9],also measured
CC1CNCCc2ccc(Cl)cc21 (racemic),62,52,81,–,–,–,–,–,–
COc1ccc2c(c1)CCNCC2C (racemic),–,–,–,> 10000,1260,> 10000,–,–,–
CC1CNCCc2cc(Cl)ccc21 (racemic),–,–,–,158,25.1,501,0.8,1.3,–
COc1cc2c(cc1Cl)C(C)CNCC2 (racemic) [listing 1 of 2 here],52,38,71,63.1,7.94,63.1,–,–,–
CC1CNCCc2cccc(Cl)c21 (racemic),–,–,–,> 10000,794,> 10000,–,–,–
CC1CNCCc2cc(F)c(Cl)cc21 (racemic),41,30,58,63.1,6.31,316,1,1.7,–
COc1ccc2c(c1)C(C)CNCC2 (racemic),–,–,–,251,200,5010,–,–,–
CC1CNCCc2c(Cl)cccc21 (racemic),–,–,–,> 10000,794,> 10000,–,–,–
CC1CNCCc2ccccc21 (racemic),–,–,–,–,316,3980,–,–,–
CC1CNCCc2ccc(Cl)c(F)c21 (racemic),–,–,–,794,20,2510,1.6,2.1,–
COc1cc2c(cc1Cl)CCNCC2C (racemic),–,–,–,100,50.1,200,0.3,0.6,–
CC1CNCCc2ccc(Br)cc21 (racemic),–,–,–,501,10,2000,1.7,2.3,–
COc1cc2c(cc1Cl)C(C)CNCC2 (racemic) [listing 2 of 2 here],–,–,–,–,–,–,0.9,0.9,–
"COc1cc2c(cc1Cl)C(C)CNCC2 (single isomer, unassigned; form 1) [listing 1 of 2 here]",36,32,43,200,7.94,398,–,–,–
"COc1cc2c(cc1Cl)C(C)CNCC2 (single isomer, unassigned; form 1) [listing 2 of 2 here]",–,–,–,–,–,–,1.4,1.7,–
"COc1cc2c(cc1Cl)C(C)CNCC2 (single isomer, unassigned; form 2) [listing 1 of 2 here]",66,60,77,31.6,6.31,39.8,–,–,–
"COc1cc2c(cc1Cl)C(C)CNCC2 (single isomer, unassigned; form 2) [listing 2 of 2 here]",–,–,–,–,–,–,0.7,0.8,–
C[C@H]1CNCCc2ccc(Cl)cc21 [LORCASERIN],77,58,82,–,–,–,–,–,Activity [10]: 15.75%; Vd [11]: 18 L/kg; ED50 [12]: 18 mg/kg; Activity [13]: 14.03%; half-life [14]: 3.1 h; AUC(0-inf) [15]: 800 ng·h/mL; Activity [16]: 8.5%; bioavailability [17]: 86%; inhibition in vivo at 12.5 µmol/kg [2]: 34%; Cmax [18]: 260 ng/mL; half-life [19]: 3.7 h; clearance [20]: 102 mL/min/kg; Tmax [21]: 0.5 h; AUC(0-inf) [22]: 1400 ng·h/mL; Activity [23]: 17.02%
C[C@H](N)Cc1cccc(C(F)(F)F)c1 [NORDEXFENFLURAMINE],–,–,–,200,25.1,15.8,0.9,-0.2,–
